Assays:
LMW-PTP [1] = molecular target: T1, LMW-PTP (Homo sapiens, UniProt P24666); assay type: biochemical; details: for IC50: read-out: IC50 against LMW-PTP, weak ligands, values in mM; for mode of inhibition of LMW-PTP: Lineweaver-Burk, pNPP as substrate
T1 sequence (P24666 1-158): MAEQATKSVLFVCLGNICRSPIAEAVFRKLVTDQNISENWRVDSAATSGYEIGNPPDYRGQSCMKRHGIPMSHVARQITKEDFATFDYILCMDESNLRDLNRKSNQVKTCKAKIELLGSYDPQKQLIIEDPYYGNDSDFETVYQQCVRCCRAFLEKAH

PTP1B = molecular target: T2, PTP1B (Homo sapiens, UniProt P18031); assay: PTP activity assay with pNPP, PTP1B; assay type: biochemical; details: read-out: IC50 for PTP1B; values in mM
T2 sequence (P18031 1-435): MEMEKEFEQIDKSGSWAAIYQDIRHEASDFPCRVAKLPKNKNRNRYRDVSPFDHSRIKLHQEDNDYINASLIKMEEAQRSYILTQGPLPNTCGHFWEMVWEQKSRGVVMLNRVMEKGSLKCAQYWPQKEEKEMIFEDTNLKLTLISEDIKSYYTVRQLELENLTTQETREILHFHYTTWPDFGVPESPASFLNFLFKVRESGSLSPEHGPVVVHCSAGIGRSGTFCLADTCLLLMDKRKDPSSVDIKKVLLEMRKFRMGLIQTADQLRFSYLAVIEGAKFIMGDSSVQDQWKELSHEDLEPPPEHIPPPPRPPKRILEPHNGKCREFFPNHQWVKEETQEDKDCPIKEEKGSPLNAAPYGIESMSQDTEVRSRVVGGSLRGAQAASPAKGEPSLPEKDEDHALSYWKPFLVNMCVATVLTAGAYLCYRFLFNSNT

SHP2 = molecular target: T3, SHP2 (Homo sapiens, UniProt Q06124); assay: PTP activity assay with pNPP, SHP2; assay type: biochemical; details: read-out: IC50 for SHP2; values in mM
T3 sequence (Q06124 1-593): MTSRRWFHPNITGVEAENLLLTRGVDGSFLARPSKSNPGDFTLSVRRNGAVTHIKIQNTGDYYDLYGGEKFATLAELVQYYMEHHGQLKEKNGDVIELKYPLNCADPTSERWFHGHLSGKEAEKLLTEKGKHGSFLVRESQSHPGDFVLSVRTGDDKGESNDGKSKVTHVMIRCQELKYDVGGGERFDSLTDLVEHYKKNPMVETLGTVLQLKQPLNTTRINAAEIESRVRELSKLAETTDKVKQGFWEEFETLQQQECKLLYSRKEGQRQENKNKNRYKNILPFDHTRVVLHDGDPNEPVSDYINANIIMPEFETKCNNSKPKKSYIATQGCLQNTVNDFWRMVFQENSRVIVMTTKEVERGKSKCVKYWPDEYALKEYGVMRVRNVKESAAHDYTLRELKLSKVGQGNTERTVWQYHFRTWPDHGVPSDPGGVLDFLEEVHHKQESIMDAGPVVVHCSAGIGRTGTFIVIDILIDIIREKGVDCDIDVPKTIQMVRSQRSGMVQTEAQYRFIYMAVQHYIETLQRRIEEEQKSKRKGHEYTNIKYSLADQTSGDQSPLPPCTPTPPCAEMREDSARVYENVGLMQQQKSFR

PTPH1 = molecular target: T4, PTPH1 (Homo sapiens, UniProt P26045); assay: PTP activity assay with pNPP, PTPH1; assay type: biochemical
T4 sequence (P26045 1-913): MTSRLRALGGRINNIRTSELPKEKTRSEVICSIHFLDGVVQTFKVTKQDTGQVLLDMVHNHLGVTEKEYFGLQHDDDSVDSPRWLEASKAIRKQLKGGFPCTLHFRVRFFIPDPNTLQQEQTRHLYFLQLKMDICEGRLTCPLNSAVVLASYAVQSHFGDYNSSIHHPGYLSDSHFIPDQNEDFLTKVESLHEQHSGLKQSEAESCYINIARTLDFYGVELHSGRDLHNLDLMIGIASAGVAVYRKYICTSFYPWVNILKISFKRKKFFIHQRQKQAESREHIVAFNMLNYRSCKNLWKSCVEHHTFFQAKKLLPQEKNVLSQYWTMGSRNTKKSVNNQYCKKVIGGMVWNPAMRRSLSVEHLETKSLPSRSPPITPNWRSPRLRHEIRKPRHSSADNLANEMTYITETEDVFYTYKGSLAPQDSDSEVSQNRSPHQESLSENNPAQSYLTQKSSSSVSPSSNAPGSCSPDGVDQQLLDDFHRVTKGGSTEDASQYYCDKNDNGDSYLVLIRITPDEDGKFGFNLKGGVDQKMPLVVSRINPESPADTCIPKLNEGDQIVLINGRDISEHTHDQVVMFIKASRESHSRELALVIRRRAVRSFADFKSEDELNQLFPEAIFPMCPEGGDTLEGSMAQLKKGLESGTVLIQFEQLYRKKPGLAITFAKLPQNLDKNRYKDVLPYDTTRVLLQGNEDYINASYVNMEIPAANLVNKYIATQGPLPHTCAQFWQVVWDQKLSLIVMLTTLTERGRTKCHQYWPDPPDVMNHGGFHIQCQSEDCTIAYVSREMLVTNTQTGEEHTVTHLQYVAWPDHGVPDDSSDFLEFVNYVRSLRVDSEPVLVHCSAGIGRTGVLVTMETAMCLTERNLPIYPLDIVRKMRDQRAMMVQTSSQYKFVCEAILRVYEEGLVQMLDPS

panel of 24 phosphatases = assay: Selectivity profiling against panel of 24 phosphatases; assay type: biochemical; details: for inhibitory activity against the phosphatases in the panel: at 200 μM concentration; for preference (selectivity) for LMW-PTP over the panel of other PTPs: over all 24 other phosphatases
LMW-PTP [2] = molecular target: T1, LMW-PTP; assay: Screen of SPAA-based focused library at ~10 μM, LMW-PTP; assay type: biochemical; details: compound concentration ~10 μM, crude library wells
[3] = test system: insulin induced AKT phosphorylation in HepG2 cells; assay: Insulin induced AKT phosphorylation in HepG2 cells; assay type: cell-based; details: 2 h pretreatment, 50 nM insulin 30 min, compound 33 at 16 μM
Method in brief: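 HepG2 cells grown in DMEM with 10% FBS at 37 °C and 5% CO2. At 60-80% confluence, cells were serum-starved overnight, then given vehicle or test compound for 2 h. They were left unstimulated or stimulated with 50 nM insulin for 30 min, then lysed. Immunoblotting used a 10% polyacrylamide gel with anti-phospho-AKT and anti-AKT antibodies, ECL detection and densitometry. pAKT/AKT ratios were normalized to vehicle.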

## O=S(=O)(O)CCN1CCOCC1 [MES]
LMW-PTP [1]
  IC50: > 10 mM

## NC(=O)C(c1ccccc1)S(=O)(=O)O (centres unmarked) [SPAA, SulfoPhenyl Acetic Amide]
LMW-PTP [1]
  IC50: 2 mM
PTP1B
  IC50: > 50 mM
SHP2
  IC50: > 50 mM

## Cc1c(Br)cc(NC(=O)C(c2ccccc2)S(=O)(=O)O)cc1Br (centres unmarked) [compound 1]
PTPH1
  IC50: > 200 µM

## O=C(Nc1ccc(OCc2ccccc2)c(Cl)c1)C(c1ccccc1)S(=O)(=O)O (centres unmarked) [compound 2]
PTPH1
  IC50: > 200 µM

## O=C(Nc1ccc2nc(C(F)(F)F)[nH]c2c1)C(c1ccccc1)S(=O)(=O)O (centres unmarked) [compound 3]
PTPH1
  IC50: > 200 µM
Panel of 24 phosphatases
  inhibitory activity against the phosphatases in the panel: no inhibitory activity
  preference (selectivity) for LMW-PTP over the panel of other PTPs: greater than 35 fold

## O=C(Nc1ccc(-n2ccnc2)cc1)C(c1ccccc1)S(=O)(=O)O (centres unmarked) [compound 4]
PTPH1
  IC50: > 100 µM

## O=C(Nc1ccc(N2CCOCC2)cc1)C(c1ccccc1)S(=O)(=O)O (centres unmarked) [compound 5]
PTPH1
  IC50: > 200 µM
Panel of 24 phosphatases
  inhibitory activity against the phosphatases in the panel: no inhibitory activity

## O=C(Nc1cnc2ccccc2c1)C(c1ccccc1)S(=O)(=O)O (centres unmarked) [compound 6]
PTPH1
  IC50: > 200 µM
Panel of 24 phosphatases
  inhibitory activity against the phosphatases in the panel: no inhibitory activity

## O=C(Nc1nc2ccccc2s1)C(c1ccccc1)S(=O)(=O)O (centres unmarked) [compound 7]
LMW-PTP [1]
  mode of inhibition of LMW-PTP: competitive
PTPH1
  IC50: > 200 µM

## O=C(Nc1cc(C(F)(F)F)cc(C(F)(F)F)c1)C(c1ccccc1)S(=O)(=O)O (centres unmarked) [compound 8]
PTPH1
  IC50: > 200 µM

## O=C(Nc1ccccc1)C(c1ccccc1)S(=O)(=O)O (centres unmarked) [compound 9]
LMW-PTP [1]
  inhibitory activity toward LMW-PTP (in words): significantly reduced activities
LMW-PTP [1]; relative to compound 7
  fold decrease in inhibitory activity versus compound 7: > 15 fold

## O=C(Nc1nccs1)C(c1ccccc1)S(=O)(=O)O (centres unmarked) [compound 10]
LMW-PTP [1]
  inhibitory activity toward LMW-PTP (in words): significantly reduced activities

## CCCNC(=O)C(c1ccccc1)S(=O)(=O)O (centres unmarked) [compound 11]
LMW-PTP [1]
  inhibitory activity toward LMW-PTP (in words): inactive
LMW-PTP [2]
  inhibition against LMW-PTP in library screen: inactive

## O=C(Nc1nc2ccc([N+](=O)[O-])cc2s1)C(c1ccccc1)S(=O)(=O)O (centres unmarked) [compound 28]
LMW-PTP [1]
  fold more active than compound 7 against LMW-PTP: 3.5 fold
  mode of inhibition of LMW-PTP: competitive
PTPH1
  IC50: > 100 µM
Panel of 24 phosphatases
  preference (selectivity) for LMW-PTP over the panel of other PTPs: over 50 fold

## CCOC(=O)c1ccc2nc(NC(=O)C(c3ccccc3)S(=O)(=O)O)sc2c1 (centres unmarked) [compound 32]
LMW-PTP [1]
  fold more active than compound 7 against LMW-PTP: 2.5 fold

## O=C(Cc1ccccc1)Nc1nc2ccc([N+](=O)[O-])cc2s1 [compound 33]
LMW-PTP [1]
  inhibitory activity toward LMW-PTP (in words): completely abolishes
[3]
  effect on insulin induced AKT phosphorylation (in words): no effect
